Results collected from several papers.
Target: Mitogen-activated protein kinase kinase kinase kinase 3 (MAP4K3, Homo sapiens, UniProt Q8IVH8)
One construct used (Q8IVH8 1-894): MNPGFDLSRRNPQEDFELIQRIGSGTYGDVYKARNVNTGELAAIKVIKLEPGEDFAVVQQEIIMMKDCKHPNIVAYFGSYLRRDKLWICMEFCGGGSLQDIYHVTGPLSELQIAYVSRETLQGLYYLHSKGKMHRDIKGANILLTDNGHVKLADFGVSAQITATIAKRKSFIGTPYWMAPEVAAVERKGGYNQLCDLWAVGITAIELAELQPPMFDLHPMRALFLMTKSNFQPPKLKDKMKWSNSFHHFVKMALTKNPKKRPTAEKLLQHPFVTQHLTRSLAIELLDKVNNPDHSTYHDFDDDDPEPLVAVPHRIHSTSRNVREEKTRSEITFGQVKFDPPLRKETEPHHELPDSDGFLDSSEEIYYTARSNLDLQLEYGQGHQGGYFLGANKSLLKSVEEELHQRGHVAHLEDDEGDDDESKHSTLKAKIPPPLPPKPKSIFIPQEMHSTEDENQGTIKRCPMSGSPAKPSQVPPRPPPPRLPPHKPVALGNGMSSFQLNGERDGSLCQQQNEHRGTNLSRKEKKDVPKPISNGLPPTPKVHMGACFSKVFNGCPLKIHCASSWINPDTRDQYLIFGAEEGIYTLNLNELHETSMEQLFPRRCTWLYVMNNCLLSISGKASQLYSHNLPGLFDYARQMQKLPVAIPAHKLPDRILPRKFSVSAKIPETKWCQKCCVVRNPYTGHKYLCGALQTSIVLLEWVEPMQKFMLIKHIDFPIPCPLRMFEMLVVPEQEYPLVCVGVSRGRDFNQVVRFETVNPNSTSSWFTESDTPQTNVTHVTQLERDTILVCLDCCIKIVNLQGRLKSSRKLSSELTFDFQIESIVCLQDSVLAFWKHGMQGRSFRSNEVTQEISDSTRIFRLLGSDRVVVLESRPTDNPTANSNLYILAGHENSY

COc1ccc2oc(-c3ccc4nc(N)oc4c3)c/c(=N\c3ccccc3NC(=O)CCN)c2c1
remaining binding (binding; 1 µM): 113%

CO[C@@H]1[C@H](N(C)C(=O)c2ccccc2)C[C@H]2O[C@]1(C)n1c3ccccc3c3c4c(c5c6ccccc6n2c5c31)C(=O)NC4
inhibition (enzyme activity; inhibitor; 1 µM): 77%

C#Cc1cc(-c2cc(Nc3nc(N[C@@H](C)c4ccc(F)cn4)ncc3Cl)n[nH]2)ccc1C=O
inhibition (enzyme activity; inhibitor; 0.2 µM): 45.4%

C=CC(=O)N1CCC([C@@H]2CCNc3c(C(N)=O)c(-c4ccc(Oc5ccccc5)cc4)nn32)CC1
inhibition (enzyme activity; inhibitor; 1 µM): 14%

C[C@H]1CC[C@H](n2c3cnccc3c3cnc(Nc4ccc5c(n4)CCN(C(=O)CO)C5)nc32)CC1
remaining binding (binding; competition with immobilised ligand; 1 µM): 100%

C1=C/COCc2cc(ccc2OCCN2CCCC2)Nc2nccc(n2)-c2cccc(c2)COC/1
remaining signal (cell-free assay; 0.1 µM): 80%

Cc1ccc(NC(=O)c2ccnc(C(F)(F)F)c2)cc1-c1cc(OCCO)nc(N2CCOCC2)c1
remaining binding (binding; competition with immobilised ligand; 1 µM): 100%

CCCCC(=O)Nc1ccc(-c2ccc3ncn(CCC)c(=O)c3c2)cn1
remaining binding (binding; competition with immobilised ligand; 0.5 µM): 81%
